Laboratory results taken from ChEMBL document CHEMBL1150125, “Antiplasmodial activity of alkaloids from various strychnos species” (J Nat Prod, 2002).
pIC50: −log10 of the molar value.

How the values were obtained:
Plasmodium falciparum [1] = test: Antiplasmodial activity against chloroquine-sensitive Plasmodium falciparum FCA 20/ Ghana by [3H]hypoxanthine uptake; assay type: functional, organism-based
Method in brief: (§1)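 Asexual erythrocytic stages kept in continuous culture (Trager and Jensen method). Each sample run as eight 4-fold dilutions, final 20 to 0.0012 µg/mL, in duplicate. IC50 and IC90 derived; number of independent experiments per value given separately.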

Plasmodium falciparum [2] = test: Antiplasmodial activity against chloroquine-resistant Plasmodium falciparum W2/Indochina by [3H]hypoxanthine uptake; assay type: functional, organism-based; method in brief: as §1
Plasmodium falciparum [3] = test: Antiplasmodial activity against chloroquine-resistant Plasmodium falciparum FCB1-R/Colombia by [3H]hypoxanthine uptake; assay type: functional, organism-based; method in brief: as §1
HCT-116 = test: Cytotoxicity against human HCT116 cells after 72 hrs by WST1 assay; assay type: cell-based; settings: HCT-116, 72 h
Method in brief: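 HCT-116 colon cancer cells were seeded at 5000 per well in medium containing the test drugs, with matched DMSO controls. After 72 h, WST-1 was added for 30 min at 37 °C. Absorbance was read against a cell-free medium plus WST-1 blank and expressed as percent of control. Two independent experiments were run, each in triplicate, and means ± SEM were calculated.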

[4] = Selectivity index, ratio of IC50 for human HCT116 cells to IC50 for chloroquine-resistant Plasmodium falciparum W2/Indochina; assay type: toxicity, cell-based, HCT-116; settings: HCT116 cells versus Plasmodium falciparum W2/Indochina, read-out: Ratio IC50
Method in brief: (§2)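 Selectivity index = IC50 in HCT-116 cells / IC50 in P. falciparum. Cell IC50: 5000 HCT-116 cells per well with drug, DMSO controls, 72 h incubation, then WST-1 for 30 min at 37 °C. Absorbance read against a cell-free blank and expressed as percent of control. Two independent experiments, each in triplicate, means ± SEM.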

[5] = Selectivity index, ratio of IC50 for human HCT116 cells to IC50 for chloroquine-sensitive Plasmodium falciparum FCA 20/ Ghana; assay type: toxicity, cell-based, HCT-116; settings: HCT116 cells versus Plasmodium falciparum FCA 20/Ghana, read-out: Ratio IC50; method in brief: as §2
[6] = Plasmodium falciparum, FCA 20/ Ghana
[7] = Plasmodium falciparum, W2/Indochina
[8] = Plasmodium falciparum, FCB1-R/Colombia

Compound | pIC50 (Plasmodium falciparum [1]; [6]) | IC90 (Plasmodium falciparum [1]; [6]) [µM] | pIC50 (Plasmodium falciparum [2]; [7]) | IC90 (Plasmodium falciparum [2]; [7]) [µM] | pIC50 (Plasmodium falciparum [3]; [8]) | IC90 (Plasmodium falciparum [3]; [8]) [µM] | pIC50 (Plasmodium falciparum [2]) | pIC50 (HCT-116) | selectivity ratio [4] | selectivity ratio [5] | pIC50 (Plasmodium falciparum [1]) | IC90 (Plasmodium falciparum [1]) [µM] | pIC50 (Plasmodium falciparum [3]) | IC90 (Plasmodium falciparum [3]) [µM] | IC90 (Plasmodium falciparum [2]) [µM]
C=C[C@H]1CN2CCc3c([nH]c4ccccc34)[C@@H]2C[C@@H]1C[C@H]1c2[nH]c3ccccc3c2CCN1C [USAMBARINE] | 5.60 | 9.21 | 5.63 | 7.29 | – | – | – | – | – | – | – | – | – | – | –
CC1C2=CN3CCc4c([nH]c5ccc(O)cc45)C3CC2CC2NCCC3c4ccccc4N1C23 (stereo in doubt; 64) [JANUSSINE A] | 5.02 | 30.9 | – | 27.6 | 4.80 | 28.3 | 4.90 | – | – | – | – | – | – | – | –
CCN(CC)CCCC(C)Nc1ccnc2cc(Cl)ccc12 (stereo not given) [CHLOROQUINE] | – | 0.071 | – | 1.75 | – | 0.084 | – | 4.47 | – | – | – | – | – | – | –
C/C=C1\CN2CCC3c4ccccc4NC3[C@@H]2C[C@@H]1CC1=NCCc2c1[nH]c1ccccc21 (stereo not given in full) [DIHYDROUSAMBARENSINE] | 6.07 | 2.49 | 7.49 | 4.68 | – | – | – | 4.92 | 375 | 14 | – | – | – | – | –
c1ccc2c(c1)C[C@H]1C3Nc4ccccc4C3CCN1C2 (stereo not given in full) | 4.95 | 42.2 | 4.74 | 89.5 | 4.89 | 47.4 | – | – | – | – | – | – | – | – | –
C/C=C1/CN2CCc3c([nH]c4ccccc34)[C@@H]2C[C@@H]1C1CCC([C@H]2C[C@H]3c4[nH]c5ccccc5c4CCN3C/C2=C/C)C1 (stereo not given in full) [STRYCHNOFURANINE] | 5.39 | 15 | 5.55 | 16 | 4.97 | 33.5 | – | – | – | – | – | – | – | – | –
C=C1c2[nH]c3ccccc3c2CCN2C[C@@H](CC)CC[C@H]12 [EPINGOUNIENSINE] | 5.11 | 26.9 | 4.80 | 52.8 | 4.79 | 49.7 | – | – | – | – | – | – | – | – | –
C[C@@H]1OC[C@H]2[C@@H]3C[C@H]4N(CC[C@]45c4ccccc4N[C@H]25)/C(=C/C2=CN4CC[C@]56c7ccccc7N[C@H]5[C@H](CO)[C@H]2C[C@H]46)[C@@H]31 | 5.01 | 17.7 | < 4.70 | – | 5.28 | 12.7 | – | – | – | – | – | – | – | – | –
CN1CCC2c3ccccc3N3C2[C@@H]1C[C@@H](C1=CCOC1=O)C[C@@H]3O (stereo not given in full) [AKAGERINE LACTONE] | 4.77 | 60.7 | 4.59 | 53.3 | 4.56 | 55.2 | – | – | – | – | – | – | – | – | –
CC1C2=CN3CCc4c([nH]c5ccc(O)cc45)C3CC2CC2NCCC3c4ccccc4N1C23 (stereo in doubt; 65) [JANUSSINE A] | – | – | – | – | – | – | 5.32 | – | – | – | 4.90 | 34.9 | 4.77 | 33.1 | 27.8
C/C=C1/CN2[C@@H](C3=C[C@@H]4[C@@H]5N(C3=O)c3ccccc3[C@@]53CCN5C/C(=C/C)[C@@H]4C[C@H]53)C[C@@]34c5ccccc5N5C(=O)CC=C([C@H]1C[C@H]23)[C@H]54 [ISOSUNGUCINE] | 5.88 | 7.06 | 6.58 | 1.72 | – | – | – | – | – | – | – | – | – | – | –
C=C1c2[nH]c3ccccc3c2CCN2C[C@H](CC)CC[C@H]12 [NGOUNIENSINE] | 4.57 | 71 | 4.69 | 70.1 | 4.75 | 62.8 | – | – | – | – | – | – | – | – | –
C/C=C1\CN2CC[C@]34c5ccccc5N5[C@@H]6O[C@H]([C@H]([C@H]53)[C@H]1C[C@H]24)N1c2ccccc2[C@]23CCN4C/C(=C/C)[C@H](C[C@H]42)[C@H]6[C@H]13 (stereo in doubt; 53) [MATOPENSINE] | – | – | – | – | – | – | 5.06 | – | – | – | 4.88 | 73.3 | 5.33 | 24.8 | 86.7
C/C=C1/CN2CC[C@]34c5ccccc5N5C(=O)C([C@H]6C[C@]78c9ccccc9N9C(=O)C=C[C@@H]([C@H]97)[C@H]7C[C@@H]8N6C/C7=C/C)=C[C@H]([C@H]53)[C@H]1C[C@H]24 [SUNGUCINE] | 5.11 | 26.3 | 5.00 | 33.2 | – | – | – | 5.21 | 0.611 | 0.79 | – | – | – | – | –
C/C=C1/CN2CCc3c([nH]c4ccccc34)[C@@H]2C[C@@H]1C1=CN2c3ccccc3[C@]34CCN5C/C(=C/C)[C@H](C[C@H]53)[C@@H]([C@@H]1O)[C@H]24 [LONGICAUDATINE F] | 5.11 | 26.7 | 5.02 | 28.1 | 4.93 | 33.4 | – | – | – | – | – | – | – | – | –
C=C[C@H]1CN2CC[C@H]1C[C@H]2[C@H](O)c1ccnc2ccc(OC)cc12 [QUININE] | 6.57 | 1.91 | 6.38 | 1.72 | 6.70 | 2.74 | – | – | – | – | – | – | – | – | –
C/C=C1/CN2CC[C@@]34c5ccccc5N5C([C@H]6[C@@H]7N(C(C)=O)c8ccccc8[C@@]78CCN7C/C(=C/C)[C@@H]6C[C@H]78)OC=C([C@H]1C[C@H]23)[C@H]54 (stereo not given in full) | 5.34 | 18.7 | 5.48 | 18.5 | 5.67 | 7.13 | – | – | – | – | – | – | – | – | –
C=CC1CN2CC[C@@]34c5cc(C(C)C6=CN7CC[C@]89c%10ccccc%10N[C@H]8[C@@H](CO)[C@H]6C[C@H]79)ccc5N[C@@H]3[C@@H](CO)[C@@H]1C[C@@H]24 (stereo in doubt; 67) [PANGANENSINE X] | 4.98 | – | – | 78.7 | – | – | 4.76 | – | – | – | – | 68.2 | 4.87 | 43.7 | –
C/C=C1/CN2CCc3c([nH]c4ccccc34)[C@@H]2C[C@@H]1C1=CN2c3ccccc3[C@]34CCN5C/C(=C/CO)[C@H](C[C@H]53)[C@@H]([C@@H]1O)[C@H]24 [TETRADEHYDROLONGICAUDATINE Y] | 5.91 | 7.97 | 6.02 | 12.1 | – | – | – | – | – | – | – | – | – | – | –
C/C=C1/CN2CCc3c([nH]c4ccccc34)[C@@H]2C[C@@H]1Cc1nccc2c1[nH]c1ccccc12 [USAMBARENSINE] | – | 4.41 | 6.23 | 4.83 | – | – | – | – | – | – | – | – | – | – | –
C[C@@H]1CC[C@H]2[C@@H](C)C(=O)O[C@@H]3O[C@@]4(C)CC[C@@H]1[C@]32OO4 [ARTEMISININ] | – | – | 8.70 | 0.017 | 8.30 | 0.013 | – | – | – | – | – | – | – | – | –
C=CC1CN2CC[C@@]34c5cc(C(C)C6=CN7CC[C@]89c%10ccccc%10N[C@H]8[C@@H](CO)[C@H]6C[C@H]79)ccc5N[C@@H]3[C@@H](CO)[C@@H]1C[C@@H]24 (stereo in doubt; 68) [PANGANENSINE X] | – | 34.8 | 4.77 | – | 4.89 | 26.1 | – | – | – | – | 4.83 | – | – | – | 85.8
